How the values were obtained:
[1] = Half life in aqueous buffer solutions at pH 7.4 by HPLC analysis; format: ADME; settings: aqueous buffer solution
[2] = Half life in aqueous buffer solutions at pH 7 by HPLC analysis; format: ADME; settings: aqueous buffer solution
[3] = Chemical stability of the compound in aqueous buffer solutions at acidic pH by HPLC analysis; format: physicochemical
[4] = Lipophilicity, log K of the compound; format: physicochemical; settings: RP-HPLC capacity factor, C18 column, methanol mobile phase
In short: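 Lipophilicity measured by RP-HPLC as capacity factor k, reported as log k.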

[5] = target: Photosystem II protein D1 (Spinacia oleracea, UniProt P69560); experiment: Inhibition of photosystem II in Spinacia oleracea (spinach) chloroplasts assessed as reduction of photosynthetic electron transport
In short: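 PET in spinach chloroplasts read spectrophotometrically as DCPIP photoreduction in a chloroplast suspension at pH 7.2. Read within 2 min after adding the carbamate solution in DMSO. IC50 is the molar concentration giving a 50% decrease in activity relative to the untreated control.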

[6] = target: Photosystem II protein D1 (Spinacia oleracea) (UniProt P69560); experiment: Inhibition of photosystem II in Spinacia oleracea (spinach) chloroplasts assessed as restoration of photosynthetic electron transport relative to control in presence of DPC; parameters: scale not given: the % may be the effect or the level left
In short: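 Spinach chloroplasts were first treated with the carbamate, then given the artificial PS 2 donor 1,5-diphenylcarbazide (DPC). PET activity was then measured and expressed as % of the untreated control.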

Compound: CCNC(=O)Oc1ccc(Cl)cc1C(=O)Nc1ccc(Cl)cc1
- half-life [1]: 43 h
- half-life [2]: 64 h
- Stability [3]: Stable
- log K [4]: 0.7695
- IC50 [5]: 9.7 µM
- Activity [6]: 94%

Compound: CCCCCNC(=O)Oc1ccc(Cl)cc1C(=O)Nc1ccc(Cl)c(Cl)c1
- half-life [1]: 43 h
- half-life [2]: 64 h
- Stability [3]: Stable
- log K [4]: 1.0601
- IC50 [5]: 99.2 µM

Compound: CCCCCCCCNC(=O)Oc1ccc(Cl)cc1C(=O)Nc1ccc(Cl)cc1
- half-life [1]: 43 h
- half-life [2]: 64 h
- Stability [3]: Stable
- log K [4]: 0.7899
- IC50 [5]: 7.4 µM

Compound: CCCCCCCCCCCNC(=O)Oc1ccc(Cl)cc1C(=O)Nc1ccc(Cl)c(Cl)c1
- half-life [1]: 43 h
- half-life [2]: 64 h
- Stability [3]: Stable
- log K [4]: 1.0903

Compound: CCCCCCCCCCCNC(=O)Oc1ccc(Cl)cc1C(=O)Nc1cccc(Cl)c1
- half-life [1]: 43 h
- half-life [2]: 64 h
- Stability [3]: Stable
- log K [4]: 0.7902
- IC50 [5]: 18.3 µM

Compound: CCCCCCCNC(=O)Oc1ccc(Cl)cc1C(=O)Nc1cccc(Cl)c1
- half-life [1]: 43 h
- half-life [2]: 64 h
- Stability [3]: Stable
- log K [4]: 0.7772
- IC50 [5]: 4.9 µM
- Activity [6]: 94%

Compound: CCCCCCCCCCCNC(=O)Oc1ccc(Cl)cc1C(=O)Nc1ccc(Cl)cc1
- half-life [1]: 43 h
- half-life [2]: 64 h
- Stability [3]: Stable
- log K [4]: 0.7947
- IC50 [5]: 10.5 µM

Compound: CCCCCCNC(=O)Oc1ccc(Cl)cc1C(=O)Nc1cccc(Cl)c1
- half-life [1]: 43 h
- half-life [2]: 64 h
- Stability [3]: Stable
- log K [4]: 0.7758
- IC50 [5]: 5.3 µM

Compound: CCCCCCCCNC(=O)Oc1ccc(Cl)cc1C(=O)Nc1cccc(Cl)c1
- half-life [1]: 43 h
- half-life [2]: 64 h
- Stability [3]: Stable
- log K [4]: 0.7831
- IC50 [5]: 10.1 µM

Compound: CCCCCNC(=O)Oc1ccc(Cl)cc1C(=O)Nc1ccc(Cl)cc1
- half-life [1]: 43 h
- half-life [2]: 64 h
- Stability [3]: Stable
- log K [4]: 0.7838
- IC50 [5]: 6.3 µM

Compound: CCCCCCCCCNC(=O)Oc1ccc(Cl)cc1C(=O)Nc1ccc(Cl)cc1
- half-life [1]: 43 h
- half-life [2]: 64 h
- Stability [3]: Stable
- log K [4]: 0.7919
- IC50 [5]: 8 µM

Compound: CN(C)C(=O)Nc1ccc(Cl)c(Cl)c1 [DCMU]
- log K [4]: 0.47
- IC50 [5]: 1.9 µM

Compound: CCCCCCCNC(=O)Oc1ccc(Cl)cc1C(=O)Nc1ccc(Cl)c(Cl)c1
- half-life [1]: 43 h
- half-life [2]: 64 h
- Stability [3]: Stable
- log K [4]: 1.0667
- IC50 [5]: 169 µM

Compound: CCCCCNC(=O)Oc1ccc(Cl)cc1C(=O)Nc1cccc(Cl)c1
- half-life [1]: 43 h
- half-life [2]: 64 h
- Stability [3]: Stable
- log K [4]: 0.7732
- IC50 [5]: 5.4 µM

Compound: CCCCCCCCCCNC(=O)Oc1ccc(Cl)cc1C(=O)Nc1ccc(Cl)cc1
- half-life [1]: 43 h
- half-life [2]: 64 h
- Stability [3]: Stable
- log K [4]: 0.7942
- IC50 [5]: 8.4 µM

Compound: CCCCNC(=O)Oc1ccc(Cl)cc1C(=O)Nc1cccc(Cl)c1
- half-life [1]: 43 h
- half-life [2]: 64 h
- Stability [3]: Stable
- log K [4]: 0.7611
- IC50 [5]: 13.4 µM

Compound: CCCCCCNC(=O)Oc1ccc(Cl)cc1C(=O)Nc1ccc(Cl)c(Cl)c1
- Stability [3]: Stable
- log K [4]: 1.0611
- IC50 [5]: 144 µM

Compound: CCCCCCCCNC(=O)Oc1ccc(Cl)cc1C(=O)Nc1ccc(Cl)c(Cl)c1
- half-life [1]: 43 h
- half-life [2]: 64 h
- Stability [3]: Stable
- log K [4]: 1.0845
- IC50 [5]: 432 µM

Compound: CCNC(=O)Oc1ccc(Cl)cc1C(=O)Nc1ccc(Cl)c(Cl)c1
- half-life [1]: 43 h
- half-life [2]: 64 h
- Stability [3]: Stable
- log K [4]: 1.0234
- IC50 [5]: 82.3 µM

Compound: CCNC(=O)Oc1ccc(Cl)cc1C(=O)Nc1cccc(Cl)c1
- half-life [1]: 43 h
- half-life [2]: 64 h
- Stability [3]: Stable
- log K [4]: 0.7523
- IC50 [5]: 15.6 µM

Compound: CCCCCCNC(=O)Oc1ccc(Cl)cc1C(=O)Nc1ccc(Cl)cc1
- half-life [1]: 43 h
- half-life [2]: 64 h
- Stability [3]: Stable
- log K [4]: 0.7859
- IC50 [5]: 6.3 µM

Compound: CCCCCCCCCCNC(=O)Oc1ccc(Cl)cc1C(=O)Nc1ccc(Cl)c(Cl)c1
- half-life [1]: 43 h
- half-life [2]: 64 h
- Stability [3]: Stable
- log K [4]: 1.0894

Compound: CCCCCCCNC(=O)Oc1ccc(Cl)cc1C(=O)Nc1ccc(Cl)cc1
- half-life [1]: 43 h
- half-life [2]: 64 h
- Stability [3]: Stable
- log K [4]: 0.7872
- IC50 [5]: 7.1 µM

Compound: CCCCCCCCCNC(=O)Oc1ccc(Cl)cc1C(=O)Nc1cccc(Cl)c1
- half-life [1]: 43 h
- half-life [2]: 64 h
- Stability [3]: Stable
- log K [4]: 0.7837
- IC50 [5]: 15.4 µM

Compound: CCCCCCCCCNC(=O)Oc1ccc(Cl)cc1C(=O)Nc1ccc(Cl)c(Cl)c1
- half-life [1]: 43 h
- half-life [2]: 64 h
- Stability [3]: Stable
- log K [4]: 1.088
- IC50 [5]: 506 µM

Compound: CCCCCCCCCCNC(=O)Oc1ccc(Cl)cc1C(=O)Nc1cccc(Cl)c1
- half-life [1]: 43 h
- half-life [2]: 64 h
- Stability [3]: Stable
- log K [4]: 0.7873
- IC50 [5]: 15.8 µM
